From ChEMBL document CHEMBL4828732, “Synthesis and biological evaluation of selective survivin inhibitors derived from the MX-106 hydroxyquinoline scaffold” (Eur J Med Chem, 2021)
Calls of active or inactive are those of the source. The rule behind the calls is not given here.

Experiments:
SK-BR-3 = test: cells; details: Homo sapiens, SK-BR-3, 72 h
[1] = Resistance index, ratio of IC50 for antiproliferation activity against human MDA-MB-435/LCC6MDR cells to IC50 for antiproliferation activity against human MDA-MB-435 cells assessed as cell growth inhibition measured after 72 hrs by MTS assay; format: functional
RPMI-7951 = test: cells; details: Homo sapiens, RPMI-7951, 72 h
MDA-MB-435/LCC6MDR1 = test: cells; details: Homo sapiens, MDA-MB-435, 72 h
MDA-MB-435 = test: cells; details: Homo sapiens, MDA-MB-435, 72 h
MDA-MB-453 = test: cells; details: Homo sapiens, MDA-MB-453, 72 h
A-375 [2] = test: cells; details: Homo sapiens, A-375, 72 h
[3] = Metabolic stability of the compound in human liver microsomes assessed as half life at 10 uM incubated for 10 mins in presence of NADPH by UPLC-MS analysis; format: ADME, Microsome
[4] = Metabolic stability of the compound in mouse liver microsomes assessed as clearance at 10 uM incubated for 10 mins in presence of NADPH by UPLC-MS analysis; format: ADME, Microsome
[5] = Metabolic stability of the compound in mouse liver microsomes assessed as half life at 10 uM incubated for 10 mins in presence of NADPH by UPLC-MS analysis; format: ADME, Microsome
[6] = Metabolic stability of the compound in rat liver microsomes assessed as clearance at 10 uM incubated for 10 mins in presence of NADPH by UPLC-MS analysis; format: ADME, Microsome
[7] = Metabolic stability of the compound in rat liver microsomes assessed as half life at 10 uM incubated for 10 mins in presence of NADPH by UPLC-MS analysis; format: ADME, Microsome
[8] = Metabolic stability of the compound in human liver microsomes assessed as clearance at 10 uM incubated for 240 mins in presence of NADPH by UPLC-MS analysis; details: 4 h
OVCAR-3 = test: cells; details: Homo sapiens, OVCAR-3, 72 h
A-375 [9] = test: Downregulation of survivin protein expression in human A-375 cells measured after 24 hrs by Westernblot analysis; format: functional, cell-based
How it was run: (§1)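 A375 cells (2 × 10⁶ per 10-cm dish) attached overnight, then treated 24 h in DMEM with 1, 5 or 10 μM. Lysed in RIPA with protease/phosphatase inhibitors; protein measured by Bradford. 50 μg run on SDS-PAGE, transferred to PVDF, blocked in 5% milk, probed overnight at 4°C for survivin, cleaved PARP, cIAP1, XIAP, Livin, with HRP-GAPDH as loading control; ECL detection.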

OVCAR-8 = test: cells; details: Homo sapiens, OVCAR-8, 72 h
A-375 [10] = test: Induction of apoptosis in human A-375 cells assessed as increase in cleaved PARP level after 24 hrs by Western blot analysis; format: functional, cell-based
How it was run: as §1

| Structure (SMILES) | IC50 (SK-BR-3) | IC50 (RPMI-7951) | IC50 (MDA-MB-435/LCC6MDR1) | IC50 (MDA-MB-435) | IC50 (MDA-MB-453) | IC50 (A-375 [2]) | t1/2 [3] | CLH [4] | t1/2 [5] | CLH [6] | t1/2 [7] | CLH [8] | IC50 (OVCAR-3) | IC50 (OVCAR-8) | Ratio IC50 [1] | Activity (A-375 [9]) | Activity (A-375 [10]) |
| --- | --- | --- | --- | --- | --- | --- | --- | --- | --- | --- | --- | --- | --- | --- | --- | --- | --- |
| CC(C)c1ccc(COCc2cc(-c3cncc4ccccc34)c(O)c3ncccc23)cc1 | 1500 nM | 500 nM | 1000 nM | 600 nM | 1300 nM | 600 nM | 1.4 h | 19.9 µL/min/mg | 1.2 h | 36.7 µL/min/mg | 0.6 h | 16.3 µL/min/mg | – | – | 1.6 | – | – |
| Oc1c(CN2CCCC2)cc(Cn2ncc(-c3ccccc3Br)n2)c2cccnc12 | 3000 nM | 700 nM | 500 nM | 2400 nM | 3100 nM | 700 nM | – | – | – | – | – | – | – | – | 0.2 | – | – |
| CCN(CC)Cc1cc(Cn2ncc(-c3ccc(C(F)(F)F)cc3)n2)c2cccnc2c1O | 4000 nM | 1900 nM | 1700 nM | 3800 nM | 6200 nM | 1000 nM | – | – | – | – | – | – | – | – | 0.5 | – | – |
| Oc1c(CN2CCOCC2)cc(Cn2ncc(-c3ccc(Br)cc3)n2)c2cccnc12 | 3000 nM | 700 nM | 900 nM | 2400 nM | 2400 nM | 1000 nM | – | – | – | – | – | – | – | – | 0.4 | – | – |
| CC(C)c1ccc(COCc2cc(-c3ccnc4ccccc34)c(O)c3ncccc23)cc1 | 3100 nM | 700 nM | 1000 nM | 1200 nM | 1700 nM | 800 nM | – | – | – | – | – | – | – | – | 0.8 | – | – |
| CC(C)c1ccc(COCc2cc(-c3ccc(C(F)(F)F)cc3)c(O)c3ncccc23)cc1 | 5700 nM | 1300 nM | 1200 nM | 1900 nM | 4400 nM | 900 nM | – | – | – | – | – | – | – | – | 0.6 | – | – |
| COc1ccc(-c2cc(COCc3ccc(C(C)C)cc3)c3cccnc3c2O)cc1 | 1300 nM | 600 nM | 3000 nM | 1900 nM | 800 nM | 800 nM | – | – | – | – | – | – | – | – | 1.6 | – | – |
| Cc1cccc(-c2cc(COCc3ccc(C(C)C)cc3)c3cccnc3c2O)c1 | 3300 nM | 1100 nM | 1000 nM | 1800 nM | 1700 nM | 700 nM | – | – | – | – | – | – | – | – | 0.6 | – | – |
| CC(C)c1ccc(COCc2cc(-c3ccsc3)c(O)c3ncccc23)cc1 | 800 nM | 500 nM | 900 nM | 1100 nM | 600 nM | 600 nM | – | – | – | – | – | – | – | – | 0.9 | – | – |
| Oc1c(CN2CCCC2)cc(COC2CCc3ccccc3C2)c2cccnc12 (configuration not stated) | 3900 nM | 800 nM | 1300 nM | 3300 nM | – | 1000 nM | – | – | – | – | – | – | – | – | 0.4 | – | – |
| Oc1c(CN2CCCC2)cc(COC2Cc3ccccc3C2)c2cccnc12 | 5900 nM | 1300 nM | 2200 nM | 2200 nM | 2400 nM | 1900 nM | – | – | – | – | – | – | – | – | 1 | – | – |
| Cc1ccc(-c2cc(COCc3ccc(C(C)C)cc3)c3cccnc3c2O)cc1 | 1600 nM | 700 nM | 2300 nM | 1800 nM | 900 nM | 800 nM | – | – | – | – | – | – | – | – | 1.3 | – | – |
| Oc1c(CN2CCCC2)cc(Cn2ncc(-c3ccc(OCc4ccccc4)cc3)n2)c2cccnc12 | 2700 nM | 600 nM | 2200 nM | 3200 nM | 1800 nM | 900 nM | – | – | – | – | – | – | – | – | 0.7 | – | – |
| COCC[n+]1c2c(n(Cc3cnccn3)c1C)C(=O)c1ccccc1C2=O.[Br-] [SEPANTRONIUM BROMIDE] | – | – | > 1000 nM | – | – | – | – | – | – | – | – | – | – | – | >425 | – | – |
| CC(C)c1ccc(COCc2cc(Br)c(O)c3ncccc23)cc1 | 5700 nM | 800 nM | 200 nM | 2100 nM | 1300 nM | 1000 nM | – | – | – | – | – | – | – | – | 0.1 | – | – |
| Oc1c(CN2CCNCC2)cc(Cn2ncc(-c3ccc(Br)cc3)n2)c2cccnc12 | 2400 nM | 600 nM | 5100 nM | 4700 nM | 2000 nM | 800 nM | – | – | – | – | – | – | – | – | 1.1 | – | – |
| CC(C)c1ccc(COCc2cc(CN3CCCC3)c(O)c3ncccc23)cc1 | 2300 nM | 1100 nM | 2100 nM | 3500 nM | 1600 nM | 1000 nM | – | – | – | – | – | – | – | – | 0.6 | – | – |
| Oc1c(CN2CCCC2)cc(Cn2cnc(-c3ccccc3)c2)c2cccnc12 | 6900 nM | 2800 nM | 1300 nM | 8900 nM | 3100 nM | 2200 nM | – | – | – | – | – | – | – | – | 0.1 | – | – |

Second part, led by results:

| IC50 (SK-BR-3) | IC50 (RPMI-7951) | IC50 (MDA-MB-435/LCC6MDR1) | IC50 (MDA-MB-435) | IC50 (MDA-MB-453) | IC50 (A-375 [2]) | t1/2 [3] | CLH [4] | t1/2 [5] | CLH [6] | t1/2 [7] | CLH [8] | IC50 (OVCAR-3) | IC50 (OVCAR-8) | Structure (SMILES) | Ratio IC50 [1] | Activity (A-375 [9]) | Activity (A-375 [10]) |
| --- | --- | --- | --- | --- | --- | --- | --- | --- | --- | --- | --- | --- | --- | --- | --- | --- | --- |
| 2900 nM | 600 nM | 700 nM | 2000 nM | 2900 nM | – | – | – | – | – | – | – | – | – | Cc1ccc(-c2cnn(Cc3cc(CN4CCCC4)c(O)c4ncccc34)n2)cc1 | 0.4 | – | – |
| 4200 nM | 2100 nM | 1600 nM | 3100 nM | 6300 nM | 900 nM | – | – | – | – | – | – | – | – | Oc1c(CN2CCCCCC2)cc(Cn2ncc(-c3ccc(C(F)(F)F)cc3)n2)c2cccnc12 | 0.5 | – | – |
| 3200 nM | 1600 nM | 1100 nM | 4100 nM | 3500 nM | 800 nM | – | – | – | – | – | – | – | – | Oc1c(CN2CCCC2)cc(Cn2ncc(-c3ccc(C(F)(F)F)cc3)n2)c2cccnc12 | 0.3 | – | – |
| 2700 nM | 1700 nM | 600 nM | 3100 nM | 3100 nM | 700 nM | 1.9 h | 27.8 µL/min/mg | 0.8 h | 22.6 µL/min/mg | 1 h | 12 µL/min/mg | 1000 nM | 1700 nM | Oc1c(CN2CCCC2)cc(Cn2ncc(-c3ccc(Br)cc3)n2)c2cccnc12 | 0.2 | Dose-Dependent Effect | Active |
| 1900 nM | 900 nM | 1200 nM | 2200 nM | 1500 nM | 1000 nM | 1.3 h | 35 µL/min/mg | 0.7 h | 18 µL/min/mg | 1.3 h | 17.5 µL/min/mg | 500 nM | 1700 nM | Oc1c(CN2CCCCC2)cc(Cn2ncc(-c3ccc(Br)cc3)n2)c2cccnc12 | 0.5 | – | – |
| 3600 nM | 700 nM | 1100 nM | 4100 nM | 4100 nM | 700 nM | – | – | – | – | – | – | – | – | O=[N+]([O-])c1ccc(-c2cnn(Cc3cc(CN4CCCC4)c(O)c4ncccc34)n2)cc1 | 0.3 | – | – |
| 4000 nM | 3100 nM | 600 nM | 5000 nM | 2900 nM | 2000 nM | – | – | – | – | – | – | – | – | Oc1c(CN2CCCC2)cc(Cn2ncc(-c3ccccc3)n2)c2cccnc12 | 0.1 | – | – |
| 3300 nM | 700 nM | 1000 nM | 3200 nM | 3300 nM | 700 nM | – | – | – | – | – | – | – | – | CCc1ccc(-c2cnn(Cc3cc(CN4CCCC4)c(O)c4ncccc34)n2)cc1 | 0.3 | – | – |
| 4900 nM | 2300 nM | 1700 nM | 4600 nM | 5900 nM | 1100 nM | – | – | – | – | – | – | – | – | CC(C)c1ccc(-c2cnn(Cc3cc(CN4CCCC4)c(O)c4ncccc34)n2)cc1 | 0.4 | – | – |
| 6000 nM | 800 nM | 1800 nM | 5900 nM | 4100 nM | 1000 nM | – | – | – | – | – | – | – | – | N#Cc1ccc(-c2cnn(Cc3cc(CN4CCCC4)c(O)c4ncccc34)n2)cc1 | 0.3 | – | – |
| 2800 nM | 900 nM | 1400 nM | 3900 nM | 2200 nM | 900 nM | – | – | – | – | – | – | – | – | COc1ccc(-c2cnn(Cc3cc(CN4CCCC4)c(O)c4ncccc34)n2)cc1 | 0.3 | – | – |
| 2700 nM | 1300 nM | 1600 nM | 4800 nM | 2200 nM | 1100 nM | – | – | – | – | – | – | – | – | Oc1c(CN2CCCC2)cc(Cn2ncc(-c3ccsc3)n2)c2cccnc12 | 0.3 | – | – |
